Experimental data from article PMC8518816 (Chemmedchem, 2021).

What was measured:
[1] = target: T1, PTP1B (Homo sapiens, UniProt P18031); assay: PTP1B enzyme inhibition; type: biochemical; conditions: for inhibition at 1 µM: read-out: % Inhib. PTP1B @ 1 μM
T1 sequence (P18031 1-322 limits assumed): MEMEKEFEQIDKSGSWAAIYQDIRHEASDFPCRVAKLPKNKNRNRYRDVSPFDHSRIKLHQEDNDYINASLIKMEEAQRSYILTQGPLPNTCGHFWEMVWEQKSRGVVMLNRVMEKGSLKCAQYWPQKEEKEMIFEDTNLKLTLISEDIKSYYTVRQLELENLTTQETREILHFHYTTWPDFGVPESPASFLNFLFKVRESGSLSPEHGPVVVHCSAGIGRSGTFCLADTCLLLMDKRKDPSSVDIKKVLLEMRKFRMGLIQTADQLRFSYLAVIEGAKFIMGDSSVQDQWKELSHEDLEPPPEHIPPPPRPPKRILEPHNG
Outline: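 Recombinant 322-amino-acid PTP1B preincubated with test compound; pNPP substrate then added and hydrolysis followed as absorbance increase at 405 nm. IC50 fitted from increasing compound concentrations, each point in duplicate. Percent inhibition also taken at 1 μM.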

[2] = target: T2, TCPTP (Homo sapiens, UniProt P17706); assay: TCPTP enzyme inhibition; type: biochemical; conditions: read-out: % Inhib. TCPTP @ 1 μM
T2 sequence (P17706 1-341 limits assumed): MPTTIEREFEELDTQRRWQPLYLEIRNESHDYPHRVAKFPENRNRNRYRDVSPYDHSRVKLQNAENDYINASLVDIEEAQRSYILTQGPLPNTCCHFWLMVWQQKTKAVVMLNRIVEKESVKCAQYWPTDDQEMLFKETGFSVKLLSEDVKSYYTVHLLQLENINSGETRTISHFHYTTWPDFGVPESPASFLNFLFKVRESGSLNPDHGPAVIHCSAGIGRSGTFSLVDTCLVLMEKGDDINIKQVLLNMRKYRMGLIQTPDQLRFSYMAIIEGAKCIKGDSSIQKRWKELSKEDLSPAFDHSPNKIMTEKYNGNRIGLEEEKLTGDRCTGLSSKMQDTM
Outline: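 Selectivity counter-screen using recombinant 341-amino-acid TCPTP mixed with test compound at 1 μM. Substrate pNPP added, and hydrolysis read as absorbance increase at 405 nm. Each point run in duplicate; output is percent inhibition.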

[3] = tested on: C2 C12 myotubes; assay: Glucose uptake; type: cell-based, Mouse; conditions: 2 μM, 90 min, 2-NBDG 0.1 mM
Outline: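 Mouse C2C12 myoblasts grown in DMEM with 10 % heat-inactivated FBS and penicillin/streptomycin (37 °C, 5 % CO2), then differentiated in DMEM with 2 % horse serum, changed every 48 h. Test compound at 2 μM for 90 min (insulin 10 nM, 30 min as positive control), then 0.1 mM 2-NBDG for 30 min. Washed three times with cold PBS. Intracellular fluorescence minus no-2-NBDG autofluorescence, corrected for BCA protein, relative to vehicle; 5 independent experiments, mean ± S.E.M.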

[4] = IC50±SD, soluble 322 amino acids PTP1B, pNPP substrate
[5] = pIC50, soluble 322 amino acids PTP1B

SMILES	SI (selectivity index, percentage inhibition ratio PTP1B/TCPTP at 1 μM) [1]	inhibition at 1 µM [1] [%]	inhibition at 1 µM [2] [%]	IC50 [1, 4] [nM]	IC50 [1, 5] [nM]	increase of glucose uptake with respect to control cells [3] [%]
Cc1nc2ccccc2n2cccc12 [Compound 1, 4‐methylpyrrolo[1,2‐a]quinoxaline]	0.94	51	54			
Cc1nc2ccccc2n2ccnc12 [Compound 2, 4‐Methylimidazo[1,2‐a]quinoxaline]	1.97	87	44	460 ± 40	468	15
Cc1nc2ccccc2n2cnnc12 [Compound 3, 4‐Methyl[1,2,4]triazolo[4,3‐a]quinoxaline]	1.27	70	55	790 ± 10	794	~30
c1ccc2c(c1)ncc1nnnn12 [Compound 9, Tetrazolo[1,5‐a]quinoxaline]	1.17	80	68	620 ± 200	631	

The remaining compounds from weak to strong by IC50 [1, 4], led by results:

SI (selectivity index, percentage inhibition ratio PTP1B/TCPTP at 1 μM) [1]	inhibition at 1 µM [1] [%]	inhibition at 1 µM [2] [%]	IC50 [1, 4] [nM]	IC50 [1, 5] [nM]	SMILES	increase of glucose uptake with respect to control cells [3] [%]
	37	35	2170 ± 80	2190	CC1Nc2ccccc2-n2nnnc21 (stereo not shown) [Compound 10, 4‐Methyl‐4,5‐dihydrotetrazolo[1,5‐a]quinoxaline]	
	46	50	1480 ± 70	1510	Cc1nc2ccccc2n2nnnc12 [Compound 4, 4‐Methyltetrazolo[1,5‐a]quinoxaline]	
